Published values collected from several papers.
Compare with care: the assays were run in different laboratories.
FLT3 K663Q: Receptor-type tyrosine-protein kinase FLT3 (FLT3, Homo sapiens, UniProt P36888, K663Q)
FLT3 N841I: Receptor-type tyrosine-protein kinase FLT3 (FLT3, Homo sapiens, UniProt P36888, N841I)

| Structure (SMILES) | target | assay | setting | measurement | value |
| --- | --- | --- | --- | --- | --- |
| N#Cc1ccc(Nc2ccc3[nH]c(=O)[nH]c3c2)c(Cl)c1 | Receptor-type tyrosine-protein kinase FLT3 (FLT3, Homo sapiens, UniProt P36888, D835Y) | cell-free assay, competition with immobilised ligand | 1 µM | remaining binding | 94% |
| Cc1ccc(C(=O)Nc2ccc(CN3CCN(C)CC3)c(C(F)(F)F)c2)cc1C#Cc1cnc2cccnn12 | FLT3 K663Q | enzyme activity, inhibitor | 23.5 nM | remaining activity | 6.3% |
| O=C(c1ccc(Nc2ncc(Cl)c(-c3cc4ccccc4s3)n2)cc1)N1CCC(N2CCCC2)CC1 | Receptor-type tyrosine-protein kinase FLT3 (FLT3, Homo sapiens, UniProt P36888, D835V/ITD) | binding, competition with immobilised ligand | 1 µM | remaining binding | 7.6% |
| Cn1nc(C(F)(F)F)cc1-c1cnc(N2CCc3cc(S(=O)(=O)Nc4c(F)cc(Cl)cc4F)cc(N4CCCC4=O)c32)nc1 | FLT3 N841I | cell-free assay, competition with immobilised ligand | 1 µM | remaining binding | 94% |
| C[C@@H]1CCN(c2nccc(-c3cnn4ncccc34)n2)C1 | FLT3 K663Q | binding | 1 µM | remaining binding | 100% |
| Nc1ncnc2occ(-c3ccc(NC(=O)Nc4cc(C(F)(F)F)ccc4F)cc3)c12 | Receptor-type tyrosine-protein kinase FLT3 (FLT3, Homo sapiens, UniProt P36888, R834Q) | cell-free assay, inhibitor | 20 µM | remaining signal | 0% |
| CC(C)CC(=O)N1CCc2nc(-c3ccc(Br)cc3)nc(N(C)Cc3ccccc3)c2C1 | Receptor-type tyrosine-protein kinase FLT3 (FLT3, Homo sapiens, UniProt P36888, F691L/ITD) | cell-free assay, competition with immobilised ligand | 0.1 µM | remaining binding | 68% |
| Cc1cnc(Nc2ccc(C(=O)N3CCC(N4CCCC4)CC3)cc2)nc1-c1cc2ccccc2s1 | Receptor-type tyrosine-protein kinase FLT3 (FLT3, Homo sapiens, UniProt P36888) | binding, competition with immobilised ligand | 1 µM | remaining binding | 1.6% |
| F[C@@H]1CCN(c2nccc(-c3cnn4ncccc34)n2)C1 | FLT3 N841I | binding | 1 µM | remaining binding | 100% |
